Source: PubChem BioAssay (several laboratories)
Hits are enriched below; roughly 2.1% of the tested compounds scored in any of these assays.
IEC-6 cytotox: cytotoxicity in IEC-6 intestinal epithelial cells, primary screen, cytotoxicity control for KLF5 inhibitor project, cell-based, luminescence | IEC-6 cytotoxicity, luminescence viability | inhibition, % at 5 µM | actives 0.78% (n = 290,000) | AID 1825, 2009; in the data active means inhibition above about 22%;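 further: 0% = plate median of test compound wells and 100% = cytotoxic reference compound wells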
b-catenin transl: modulators of beta-catenin nuclear translocation, primary screen, imaging, HeLa cells, immunofluorescence, high-content. nuclear translocation activity, % at 5 µM. actives 0.3% (n = 190,000);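 active means nuclear translocation activity above 50% at 5 µM, with a well cell count of 50 or more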;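 further: per-cell ratio of nuclear to cytoplasmic median beta-catenin stain intensity; plate controls were DMSO negative control for no effect and GSK-3 inhibitor IX positive control for full effect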
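Test system: HeLa cells, endogenous beta-catenin; Compound: single 5 µM dose plus 0.02–20 µM confirmation series; Times: compound exposure 24 h at 37°C; Signal: fluorescence imaging of beta-catenin antibody stain plus DAPI; Read-out: % activation, nuclear-to-cytoplasmic median beta-catenin signal ratio per cell.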
BaF3 parental: parental Ba/F3 cell viability inhibition, counter-screen for JAK2V617F inhibitor project, murine pro-B, CellTiter-Glo luminescence; AID 1486, 2009; actives 1.1% (n = 220,000); inhibition, % at 5.6 µM; CellTiter-Glo ATP luminescence;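 active means inhibition above a per-campaign cutoff, the mean inhibition of all tested compounds plus 3 SD, cut at about 27% in these data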;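 further: 0% = DMSO wells and 100% = JAK Inhibitor I control wells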
KLF5 inh: KLF5 expression inhibitors, primary screen, DLD-1 cells, luminescence; DLD-1 KLF5 promoter-luciferase reporter; inhibition, % at 5 µM; actives 0.23% (n = 290,000); AID 1700, 2009;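 active means inhibition above a per-plate limit of that plate's mean compound inhibition plus 3 SD, cut at about 60% in these data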;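 further: 0% = DMSO wells and 100% = LY294002 at 200 µM; higher means less KLF5 promoter-driven luciferase light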
Ba/F3 V617F tox: reduced viability of JAK2V617F-dependent Ba/F3 cells, primary screen, JAK2V617F inhibitor project, cell-based, Ba/F3 EpoR-JAK2V617F, luminescence; ATP luminescence; inhibition, % at 5.6 µM; actives 1.1% (n = 220,000); AID 1446, 2008;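 active means inhibition above the campaign mean plus 3 SD over all tested compounds, cut at about 24% in these data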;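 further: cytokine-independent growth of Ba/F3 cells driven by EpoR plus mutant JAK2; 0% = DMSO-treated cells and 100% = JAK inhibitor I control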
MT stabilize HCS: microtubule stabilizers in HeLa cells, primary screen, imaging, high-content imaging | actives 0.83% (n = 200,000) | % tubulin-high responders, % at 10 µM | HeLa tubulin immunostaining HCS, 24 h; share of cells brighter than vehicle mean+2SD;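 active means plate Z-score above 3 for both tubulin-high and condensed-nucleus cell shares, with cell loss under 80%, at 10 µM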;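 further: anti alpha tubulin signal scored within the nucleus-defined area of each cell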
* marks the source's active call; other numbers are inactive results.

`Cc1ccc2c(c1)N(C(=O)CCC(=O)NCCCN1CCOCC1)CC(C)O2` (centres undefined) gave IEC-6 cytotox -9 and KLF5 inh -12.
For CCn1nnnc1SCC(=O)c1cccc(OC)c1 the results were IEC-6 cytotox -2, b-catenin transl -3, BaF3 parental 45*, KLF5 inh -22, Ba/F3 V617F tox 0 and MT stabilize HCS 3.
For CCOC(=O)c1c(C)c(C(=O)Nc2ccc3c(c2)OCCO3)c(C)n1CC the results were IEC-6 cytotox -1, b-catenin transl 0, BaF3 parental 6, KLF5 inh -37, Ba/F3 V617F tox -1 and MT stabilize HCS 31*.
For Cc1cc(-c2ccccc2)cc(-c2ccccc2)[n+]1C the results were IEC-6 cytotox 4, b-catenin transl 0, BaF3 parental 68*, KLF5 inh -6, Ba/F3 V617F tox 73* and MT stabilize HCS 2.
`CC(=O)NC(Cc1ccc(F)cc1)C(=O)N1CCN(C(=O)NCc2ccccc2)CC1` (centres undefined) gave IEC-6 cytotox -2, b-catenin transl -3, BaF3 parental 8, KLF5 inh -10, Ba/F3 V617F tox 6 and MT stabilize HCS 6.
CCN(c1ccccc1)S(=O)(=O)c1ccc(C(=O)NCCCn2ccnc2)cc1 was read as IEC-6 cytotox 5, b-catenin transl 3, BaF3 parental 1, KLF5 inh -12, Ba/F3 V617F tox -3 and MT stabilize HCS 5.
O=C(Cc1ccc(-c2ccccc2)cc1)NCc1ccccc1 was read as IEC-6 cytotox 78*, b-catenin transl 55*, BaF3 parental 81*, KLF5 inh 55, Ba/F3 V617F tox 81* and MT stabilize HCS 6.
Screening COc1ccc(S(=O)(=O)N(CC(=O)N2CCCCCC2)c2ccccc2OC)cc1 returned IEC-6 cytotox -7 and KLF5 inh -10.
`Cc1ccccc1NCC(=O)N/N=C/C(Br)=C/c1ccccc1` gave IEC-6 cytotox 0, b-catenin transl 4, BaF3 parental 6, KLF5 inh -11, Ba/F3 V617F tox 3 and MT stabilize HCS 26*.
Screening Cc1nn(Cc2ccccc2Cl)c2sc(C(=O)NC(C)(C)C)cc12 returned IEC-6 cytotox 2, b-catenin transl -3, BaF3 parental 3, KLF5 inh 6, Ba/F3 V617F tox -2 and MT stabilize HCS 3.
For Cc1onc(-c2ccccc2)c1C(=O)Nc1nc2c(s1)CCCC2 the results were IEC-6 cytotox 0, b-catenin transl 0, BaF3 parental -2, KLF5 inh -23, Ba/F3 V617F tox -4 and MT stabilize HCS 19*.
For C=CCCC(=O)Nc1nc(C)c(-c2csc(Nc3ccc(Cl)cc3Cl)n2)s1 the results were IEC-6 cytotox 5, b-catenin transl 21, BaF3 parental 3, KLF5 inh -38, Ba/F3 V617F tox 4 and MT stabilize HCS 35.
CCOCCCNC(=O)c1c(N)n(-c2ccc3c(c2)OCO3)c2nc3ccccc3nc12 was read as IEC-6 cytotox 22, b-catenin transl -1, BaF3 parental 60*, KLF5 inh -1 and Ba/F3 V617F tox 36*.
COc1ccc(C(=O)c2sc(Nc3ccccc3)nc2C)cc1 was read as IEC-6 cytotox -2 and KLF5 inh -15.
Screening COc1ccc(-c2cn(-c3ccc(Br)cc3)c3[n+]2CCS3)cc1 returned IEC-6 cytotox 2, b-catenin transl -1, BaF3 parental 78*, KLF5 inh -14, Ba/F3 V617F tox 65* and MT stabilize HCS 4.
CCN(CCCNC(=O)CCNC(=O)Cn1cnc2ccccc2c1=O)c1ccccc1 was read as IEC-6 cytotox 3, b-catenin transl 4, BaF3 parental 6, KLF5 inh -14, Ba/F3 V617F tox 0 and MT stabilize HCS 5.
For Nc1ccccc1NC1=CC(=O)CC(c2ccco2)C1 (centres undefined) the results were IEC-6 cytotox -1, b-catenin transl 2, BaF3 parental 3, KLF5 inh -2, Ba/F3 V617F tox 0 and MT stabilize HCS 4.
For COc1ccc(NS(=O)(=O)c2cc(NC(=O)c3cc(F)c(F)c(F)c3F)ccc2N2CCCC2)cc1 the results were IEC-6 cytotox 8, b-catenin transl 0, BaF3 parental -8, KLF5 inh 8 and Ba/F3 V617F tox -4.
N#Cc1c(N2CCCC2)ccc(Br)c1Cl was read as IEC-6 cytotox -11, b-catenin transl 2, BaF3 parental 39*, KLF5 inh 1 and Ba/F3 V617F tox 0.
